Published values collected from several papers.
Protocols differ between the studies behind these lines.
Technique: competition with immobilised ligand
JAK2 JH1: Tyrosine-protein kinase JAK2, JH1 (JAK2, Homo sapiens, UniProt O60674)

O=C(NCCCN1CCOCC1)c1ccc(Nc2nccc(-c3cc4ccccc4s3)n2)cc1 — remaining binding (JAK2 JH1; binding; 1 µM): 0.4%
CS(=O)(=O)N1CCCC(NC(=O)[C@H](CCC2CCCCC2)NC(=O)c2ccc(CNC(=O)c3cnc4ccccn34)cc2)C1 (stereo partly drawn) — remaining binding (JAK2 JH1; cell-free assay; 0.1 µM): 100%
c1cncc(-c2cccc(Nc3nccc(NC4CCCCC4)n3)c2)c1 — remaining binding (JAK2 JH1; binding; 10 µM): 0.05%
C[C@@H]1CN(c2ccc3ncc(-c4ccc5[nH]nc(C6CC6)c5c4)n3n2)C[C@H](C)O1 — remaining binding (Tyrosine-protein kinase JAK2 (JAK2, Homo sapiens, UniProt O60674); binding; 50 nM): 100%
COc1cnc(Nc2cccc(S(N)(=O)=O)c2)nc1N1CCN(c2ccccc2)C(=O)C1 — remaining binding (JAK2 JH1; binding; 1 µM): 6.1%
O=C(NCCCN1CCOCC1)c1ccc(Nc2ncc(Cl)c(-c3ccc(Cl)s3)n2)cc1 — remaining binding (JAK2 JH1; binding; 1 µM): 2.9%
CN(C)C(=O)Cn1cc(-c2nc([C@@](C)(c3ccc(-c4cnc(N)nc4)cc3)C3CC3)no2)cn1 — remaining binding (JAK2 JH1; cell-free assay; 1 µM): 73%
N#Cc1ccccc1CSc1nnc2c(n1)[nH]c1ccccc12 — remaining binding (JAK2 JH1; binding; 10 µM): 100%
Cc1cnn2ncc(-c3ccnc(N(C)C)n3)c2c1 — remaining binding (JAK2 JH1; cell-free assay; 1 µM): 93%
O=C(Nc1c[nH]nc1C(=O)NC1CCNCC1)c1cc(F)cc(F)c1 — remaining binding (JAK2 JH1; binding; 1 µM): 100%
COc1ncc2cc3ccccc3nc2c1C#N — remaining binding (JAK2 JH1; cell-free assay; 5 µM): 88%
CN(CCCC(F)(F)F)c1nccc(-c2cnn3ncccc23)n1 — remaining binding (JAK2 JH1; cell-free assay; 1 µM): 94%
O=C(NS(=O)(=O)c1ccc(NCC2CCOCC2)c([N+](=O)[O-])c1)c1ccc(N2CCN(Cc3ccc(C(F)(F)F)cc3-c3ccc(Cl)cc3)CC2)cc1Oc1cnc2[nH]ccc2c1 — remaining binding (JAK2 JH1; cell-free assay; 1 µM): 90%
CNC(=O)[C@@H]1CC[C@@H](n2c(-c3ccc4cnccc4c3)nc3ccc(C(=O)NCc4cccc(C(N)=O)c4)cc32)C1 — remaining binding (JAK2 JH1; binding; 1 µM): 100%
CCc1ccccc1C(=O)Nc1n[nH]c2c(C)c(F)c(C3C(C#N)=C(C)N(C)C(C)=C3C#N)cc12 — remaining binding (JAK2 JH1; cell-free assay; 1 µM): 100%
N[C@@H]1CCN(c2nccc(-c3cnn4ncccc34)n2)C1 — remaining binding (JAK2 JH1; cell-free assay; 1 µM): 100%
Cc1cnc(Nc2ccc(C(=O)N3CCC(N4CCCC4)CC3)cc2)nc1-c1cc2ccccc2s1 — remaining binding (JAK2 JH1; binding; 1 µM): 0%
COc1ccc2cc(OCC3(C(=O)O)CN(C(=O)c4ccc(F)cc4)C3)ccc2c1 — remaining binding (JAK2 JH1; cell-free assay; 1 µM): 89%
